The values below come from ChEMBL document CHEMBL2093137, “WHO-TDR NTD Screening”.

One data set has as its system Schistosoma mansoni. Put plainly: WHO-TDR: Schistosomiasis. It counts as functional. Details: concentration or dose not given beside the values. In outline: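 Values are reported as percent inhibition and IC50. They come from a whole-organism screen of a 10,000-compound diverse Life Chemicals library against larval and/or adult worms of Schistosoma mansoni, Puerto Rican strain. The library had been filtered for drug-likeness and reactive groups.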

For data set [1], the system named is Onchocerca ochengi. Put plainly: (§1) WHO-TDR: Onchocerciasis. The arrangement: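 at 12.5 µM on microfilariae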. It counts as functional. In outline: (§2)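 Values are reported as percent inhibition and as IC50. They come from a whole-organism screen of a 10,000-compound diverse Life Chemicals library against microfilariae of Onchocerca ochengi or Onchocerca lienalis. The screen followed previously published standard procedures, with reference drugs as positive controls.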

Data set [2] in a line: WHO-TDR: Cytotoxicity. It counts as toxicity, cell-based. The following applies: human, MRC5 cells.
The test system of a further data set is Leishmania infantum. Put plainly: WHO-TDR: Leishmaniasis. It counts as functional, organism-based, Mus musculus. The following applies: Macrophage. In outline:
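Following previously published standard procedures, a whole-organism screen was run on Leishmania infantum MHOM/MA(BE)/67 amastigotes within murine peritoneal macrophages, with a reference drug as positive control. The 10,000 compounds tested formed a diverse Life Chemicals library filtered for drug-likeness and reactive groups. Potency against the parasite is reported as IC50.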

The next data set concerns Trypanosoma cruzi. Put plainly: WHO-TDR: Chagas disease. It counts as functional, organism-based, Homo sapiens. The settings on record: MRC5. Put shortly: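 Whole-organism screen of a 10,000-compound diverse library from Life Chemicals, filtered for drug-likeness and reactive groups, against intracellular amastigotes of Trypanosoma cruzi Tulahuen CL2 beta-galactosidase strain grown in MRC-5SV2 human lung fibroblast host cells. The assay followed previously published standard procedures, with a reference drug as positive control. Antiparasitic potency is reported as IC50.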

Another data set concerns Plasmodium falciparum K1. Put plainly: WHO-TDR: Malaria. Format: functional, organism-based, Homo sapiens. The settings on record: Erythrocyte. Put shortly:
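Following previously published standard procedures, with a reference drug serving as positive control, compounds were tested on the Plasmodium falciparum K1 strain inside human red blood cells. The 10,000-compound diverse set came from Life Chemicals after filtering for drug-likeness and reactive groups. Potency against the parasite appears as IC50.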

In data set [3] the test system is Onchocerca ochengi. The description is as §1. Format: functional. The arrangement: concentration or dose not given beside the values. In outline: as §2
This is another data set of the same source.

The subject of data set [4] is Trypanosoma brucei brucei. Put plainly: WHO-TDR: Human African Trypanosomiasis (HAT). The following applies: Squib-427. It counts as functional, organism-based. In outline:
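Bloodstream forms of the Trypanosoma brucei Squib 427 strain were tested in a whole-organism screen with a diverse library from Life Chemicals of 10,000 compounds. Before screening, the library was filtered for drug-likeness and for reactive groups. The assay used previously published standard procedures and included reference drugs as positive controls. Potency against the parasite is expressed as IC50.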

Converted amounts (≈) assume the structure as drawn. A value given as a limit tells only on which side of the number the result lay.

What is called % Inhibition is the share of the control response that was lost under treatment. The term IC50 denotes the concentration that gives 50% inhibition. For `O=C(Nc1nc(CSCc2ccc(F)cc2)cs1)c1ccco1`, the “% Inhibition” value in the data set with Schistosoma mansoni came out at 0%; in the data set on Onchocerca ochengi [1], 100%; in the data set with Onchocerca ochengi [3], 0%. For the same molecule, the IC50 (in data set [2]; with Leishmania infantum; with Trypanosoma cruzi; in the data set on Plasmodium falciparum K1; in data set [4]) was greater than 10.5 µg/mL throughout.

Consider `Cc1cc(=O)n2c(n1)SCC2CC(=O)NCCC(c1ccccc1)c1ccccc1` (stereo not given), for which the “% Inhibition” value in the data set with Schistosoma mansoni amounted to 0%; with Onchocerca ochengi [1], 100%; with Onchocerca ochengi [3], 0%. Besides, the IC50 is greater than 12.6 µg/mL in data set [2]; greater than 12.6 µg/mL with Leishmania infantum; greater than 12.6 µg/mL in the data set on Trypanosoma cruzi; 6.43 µg/mL (≈ 15.3 µM) with Plasmodium falciparum K1; 4.07 µg/mL (≈ 9.71 µM) in data set [4].

Turning to `Cc1cc(F)ccc1S(=O)(=O)Nc1ccc2c(c1)CN(C(=O)c1ccco1)CC2`, the “% Inhibition” value with Schistosoma mansoni turned out to be 0%; in the data set with Onchocerca ochengi [1], 100%; with Onchocerca ochengi [3], 0%. Moreover, the concentration for half-maximal inhibition (IC50) is 7.31 µg/mL (≈ 17.6 µM) in data set [2]; greater than 12.4 µg/mL with Leishmania infantum; 3.44 µg/mL (≈ 8.3 µM) with Trypanosoma cruzi; 6.28 µg/mL (≈ 15.2 µM) in the data set on Plasmodium falciparum K1; 4.03 µg/mL (≈ 9.71 µM) in data set [4].

`CN1CCCc2cc(C(CNC(=O)COc3ccc(Cl)cc3)N3CCCC3)ccc21` (stereo not given): the “% Inhibition” value with Schistosoma mansoni was found to be 25%; in the data set with Onchocerca ochengi [1] it was 0%; in the data set on Onchocerca ochengi [3], 0%. The IC50 in data set [2] was greater than 12.8 µg/mL; with Leishmania infantum, 4.16 µg/mL (≈ 9.71 µM); in the data set with Trypanosoma cruzi it was 4.46 µg/mL (≈ 10.4 µM); with Plasmodium falciparum K1, greater than 12.8 µg/mL; in data set [4], 0.411 µg/mL (≈ 0.96 µM).

Consider `O=S(=O)(Nc1nc2c(Cl)cccc2s1)c1ccc(Cl)s1`, for which the “% Inhibition” value in the data set on Schistosoma mansoni was 0%; in the data set on Onchocerca ochengi [1] it was 100%; with Onchocerca ochengi [3] it was 0%. In addition, the IC50 in data set [2] is greater than 11 µg/mL; with Leishmania infantum, greater than 11 µg/mL; in the data set with Trypanosoma cruzi, 10.4 µg/mL (≈ 28.5 µM); with Plasmodium falciparum K1 it was greater than 11 µg/mL; in data set [4], greater than 11 µg/mL.

Take `O=C(CSc1ncc(-c2ccccc2)[nH]1)Nc1cc(C(F)(F)F)ccc1Cl`: the “% Inhibition” value in the data set on Schistosoma mansoni amounted to 0%; in the data set on Onchocerca ochengi [1], 100%; in the data set with Onchocerca ochengi [3] it was 0%. In addition, the IC50 (in data set [2]; in the data set with Leishmania infantum; in the data set on Trypanosoma cruzi; with Plasmodium falciparum K1; in data set [4]) was greater than 12.4 µg/mL throughout.

Regarding `CN1CCN(C(CNC(=O)c2ccc(F)c(F)c2)c2ccc3c(c2)CCN3C)CC1` (stereo not given), the figures for the “% Inhibition” value in the data set with Schistosoma mansoni, in the data set with Onchocerca ochengi [1] and in the data set on Onchocerca ochengi [3] were 0%, 100% and 0%, respectively. Also, the IC50 was 3.34 µg/mL (≈ 8.05 µM) in data set [2]; 4.03 µg/mL (≈ 9.71 µM) in the data set with Leishmania infantum; greater than 12.4 µg/mL in the data set on Trypanosoma cruzi; 1.47 µg/mL (≈ 3.54 µM) with Plasmodium falciparum K1; greater than 12.4 µg/mL in data set [4].

In the case of `CC(C)c1cc(C(=O)NCC2CCCO2)nn1-c1nc2ccccc2s1` (stereo not given), the “% Inhibition” value with Schistosoma mansoni turned out to be 0%; in the data set with Onchocerca ochengi [1], 100%; with Onchocerca ochengi [3] it was 0%. Besides, the IC50 (in data set [2]; with Leishmania infantum; in the data set with Trypanosoma cruzi; in the data set with Plasmodium falciparum K1; in data set [4]) was greater than 11.1 µg/mL each time.

Regarding `CSc1nc(NC(C)C)c2cnn(CCNC(=O)COc3ccc(Cl)cc3)c2n1`, the “% Inhibition” value was determined as 0% in the data set with Schistosoma mansoni, 100% in the data set with Onchocerca ochengi [1] and 0% in the data set with Onchocerca ochengi [3]. Further, the IC50 in data set [2] is greater than 13 µg/mL; with Leishmania infantum, greater than 13 µg/mL; with Trypanosoma cruzi, 4.18 µg/mL (≈ 9.62 µM); in the data set with Plasmodium falciparum K1, greater than 13 µg/mL; in data set [4] it was 4.13 µg/mL (≈ 9.49 µM).

Consider `CC1Cc2ccccc2N1C(=O)Cc1csc(SCC(=O)Nc2ccc(F)cc2)n1` (stereo not given), for which the figures for the “% Inhibition” value in the data set on Schistosoma mansoni, with Onchocerca ochengi [1] and in the data set with Onchocerca ochengi [3] were 0%, 100% and 0%, respectively. For the same molecule, the IC50 is greater than 13.2 µg/mL in data set [2]; greater than 13.2 µg/mL in the data set with Leishmania infantum; 4.42 µg/mL (≈ 10 µM) in the data set on Trypanosoma cruzi; greater than 13.2 µg/mL in the data set on Plasmodium falciparum K1; greater than 13.2 µg/mL in data set [4].
